# Active and inactive are the calls of the source. The rule behind the calls is not given here.
# How the values were obtained:
# [1] = molecular target: Poly [ADP-ribose] polymerase 1 (Homo sapiens, UniProt P09874); experiment: Inhibition of PARP1 (unknown origin) after 15 mins by fluorometric analysis
# YCC-3/D [2] = experiment: Potentiation of cisplatin-induced cytotoxicity against human YCC-3/D cells assessed as reduction in cisplatin IC50 at 50 uM co-treated with cisplatin after 36 hrs by MTS assay; format: functional, cell-based
# YCC-3 = experiment: Potentiation of cisplatin-induced cytotoxicity against human YCC-3 cells assessed as reduction in cisplatin IC50 at 50 uM incubated for 8 hrs prior to cisplatin-addition measured after 36 hrs by MTS assay; format: functional, cell-based
# YCC-3/D [3] = experiment: Potentiation of cisplatin-induced cytotoxicity against human YCC-3/D cells assessed as reduction in cisplatin IC50 at 50 uM incubated for 8 hrs prior to cisplatin-addition measured after 36 hrs by MTS assay; format: functional, cell-based
# Summary of the method: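 Pretreatment format: cells seeded at 2500 cells/well, incubated overnight at 37 °C/5% CO2, exposed to PARP-1 inhibitor at 50 µM for 8 h. Inhibitor medium removed, cisplatin added over a concentration series for 36 h. MTS added for 2 h at 37 °C, absorbance read at 490 nm. Triplicate; cisplatin IC50 from % growth inhibition vs cisplatin concentration.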
# [4] = Cytotoxicity against human YCC-3/D cells after 36 hrs by MTS assay; format: cell-based
# Summary of the method: (§1)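 Cells (YCC-3 parent, or YCC-3/D cisplatin-resistant line kept at 2.5 µg/mL cisplatin) seeded at 5000 cells/well, incubated overnight at 37 °C/5% CO2, then exposed to compound for 36 h. Medium replaced with MTS-containing medium for 2 h at 37 °C, absorbance read at 490 nm. Triplicate; IC50 taken from plot of % growth inhibition vs concentration.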
# [5] = Cytotoxicity against human YCC-3 cells after 36 hrs by MTS assay; format: cell-based; conditions: YCC-3, 36 h; summary of the method: as §1
# Sequence of Poly [ADP-ribose] polymerase 1 (P09874 whole entry): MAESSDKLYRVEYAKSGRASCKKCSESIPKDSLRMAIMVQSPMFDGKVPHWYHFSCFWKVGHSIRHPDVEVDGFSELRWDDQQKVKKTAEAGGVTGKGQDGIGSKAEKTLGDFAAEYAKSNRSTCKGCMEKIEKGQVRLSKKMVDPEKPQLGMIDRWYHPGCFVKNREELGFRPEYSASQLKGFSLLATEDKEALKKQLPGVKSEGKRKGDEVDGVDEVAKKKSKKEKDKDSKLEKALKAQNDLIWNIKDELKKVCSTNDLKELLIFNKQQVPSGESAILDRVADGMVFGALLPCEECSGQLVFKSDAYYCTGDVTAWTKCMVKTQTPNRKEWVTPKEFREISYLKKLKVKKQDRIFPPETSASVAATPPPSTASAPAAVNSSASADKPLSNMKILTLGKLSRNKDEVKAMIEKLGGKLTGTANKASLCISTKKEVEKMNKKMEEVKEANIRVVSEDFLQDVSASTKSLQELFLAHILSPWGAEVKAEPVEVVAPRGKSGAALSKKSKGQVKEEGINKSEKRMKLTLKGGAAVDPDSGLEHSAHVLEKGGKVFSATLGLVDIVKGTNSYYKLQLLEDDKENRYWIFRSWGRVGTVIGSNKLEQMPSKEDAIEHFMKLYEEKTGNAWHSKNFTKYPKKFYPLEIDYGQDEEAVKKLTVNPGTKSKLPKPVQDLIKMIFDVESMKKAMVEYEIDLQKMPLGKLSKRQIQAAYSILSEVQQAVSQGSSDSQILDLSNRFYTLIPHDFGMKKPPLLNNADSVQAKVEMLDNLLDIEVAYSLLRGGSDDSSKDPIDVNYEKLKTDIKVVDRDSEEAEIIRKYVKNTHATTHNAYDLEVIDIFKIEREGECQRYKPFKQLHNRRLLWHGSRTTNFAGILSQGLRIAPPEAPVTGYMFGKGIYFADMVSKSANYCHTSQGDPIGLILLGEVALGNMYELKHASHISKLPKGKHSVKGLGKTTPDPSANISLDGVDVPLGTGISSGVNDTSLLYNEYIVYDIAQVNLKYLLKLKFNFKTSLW
smiles,measurement,setting,value
COc1ccccc1N1CCN(CCCc2nc3ccccc3c(=O)[nH]2)CC1,IC50,[1],0.189 µM
O=c1[nH]c(CCCN2CC=C(c3ccc(F)cc3)CC2)nc2ccccc12,IC50,[1],0.304 µM
O=c1[nH]c(CCCN2CCN(c3ccc(F)cc3)CC2)nc2ccccc12,Activity,YCC-3/D [2],inactive
same,Activity,YCC-3,inactive
same,Activity,YCC-3/D [3],Active
same,IC50,[4],> 200 µM
same,IC50,[5],> 200 µM
same,IC50,[1],0.077 µM
O=c1[nH]c(CCCN2CCC(c3ccccc3)CC2)nc2ccccc12,Activity,YCC-3/D [2],inactive
same,Activity,YCC-3,inactive
same,Activity,YCC-3/D [3],Active
same,IC50,[4],96.3 µM
same,IC50,[5],126 µM
same,IC50,[1],0.079 µM
O=c1[nH]c(CCCN2CCC(c3ccc(Cl)cc3)CC2)nc2ccccc12,IC50,[1],0.388 µM
O=c1[nH]c(CCCN2CCN(c3cccc(Cl)c3)CC2)nc2ccccc12,IC50,[1],1.01 µM
CCCCc1nc2ccccc2c(=O)[nH]1,IC50,[1],8.89 µM
